Data on eleven compounds can be found in ChEMBL document CHEMBL4622985, “Design, Synthesis, and Pharmacological Characterization of Heterobivalent Ligands for the Putative 5-HT2A/mGlu2 Receptor Complex” (J Med Chem, 2020).

Assay [1] has as its target T1, Metabotropic glutamate receptor 2 (Homo sapiens, UniProt Q14416). Nature of the assay: Agonist activity at human mGlu2 receptor expressed in HEK293 cells co-expressing Gqo5 assessed as increase in intracellular Ca2+ mobilization incubated for 1 hr by Fluo-4 dye based fluorescence assay. The format is functional, cell-based. In general terms: A change in cytosolic calcium serves as a functional read-out for many receptors and channels.

Assay [2] concerns the target T1, Metabotropic glutamate receptor 2. Nature of the assay: Positive modulator activity at human mGlu2 receptor expressed in HEK293 cells co-expressing Gqo5 assessed as increase in intracellular Ca2+ mobilization incubated for 1 hr in presence of EC20 glutamate by Fluo-4 dye based fluorescence assay. The class given is functional, cell-based.
Assay [3] addresses T2, 5-hydroxytryptamine receptor 2A (Homo sapiens, UniProt P28223). Nature of the assay: Antagonist activity at human 5HT2A receptor expressed in HEK293 cells assessed as inhibition of 5HT-induced intracellular Ca2+ mobilization incubated for 1 hr by Fluo-4 dye based fluorescence assay. The class given is functional, cell-based.
The target in assay [4] is T3, 5-hydroxytryptamine receptor 2A/Metabotropic glutamate receptor 2 (Homo sapiens, UniProt P28223+Q14416). Kind of assay: Agonist activity at human 5HT2A/mGlu2 receptor expressed in HEK293 cells co-expressing Gqo5 assessed as increase in intracellular Ca2+ mobilization incubated for 1 hr by Fluo-4 dye based fluorescence assay. The class given is functional, cell-based.
T3 sequence (P28223 whole entry): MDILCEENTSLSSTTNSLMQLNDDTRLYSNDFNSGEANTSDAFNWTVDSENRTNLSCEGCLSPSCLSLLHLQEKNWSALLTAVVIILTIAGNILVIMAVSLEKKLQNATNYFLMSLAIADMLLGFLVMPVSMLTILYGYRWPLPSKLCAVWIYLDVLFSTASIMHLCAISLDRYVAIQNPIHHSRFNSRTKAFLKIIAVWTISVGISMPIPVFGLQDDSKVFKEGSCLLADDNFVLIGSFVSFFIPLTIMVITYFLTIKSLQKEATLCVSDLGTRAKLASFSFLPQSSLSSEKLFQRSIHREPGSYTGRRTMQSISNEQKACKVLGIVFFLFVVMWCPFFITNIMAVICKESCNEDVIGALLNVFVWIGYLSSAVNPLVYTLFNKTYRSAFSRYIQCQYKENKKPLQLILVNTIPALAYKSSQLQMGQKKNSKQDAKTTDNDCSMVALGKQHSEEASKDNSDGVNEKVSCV
T3 sequence (Q14416 whole entry): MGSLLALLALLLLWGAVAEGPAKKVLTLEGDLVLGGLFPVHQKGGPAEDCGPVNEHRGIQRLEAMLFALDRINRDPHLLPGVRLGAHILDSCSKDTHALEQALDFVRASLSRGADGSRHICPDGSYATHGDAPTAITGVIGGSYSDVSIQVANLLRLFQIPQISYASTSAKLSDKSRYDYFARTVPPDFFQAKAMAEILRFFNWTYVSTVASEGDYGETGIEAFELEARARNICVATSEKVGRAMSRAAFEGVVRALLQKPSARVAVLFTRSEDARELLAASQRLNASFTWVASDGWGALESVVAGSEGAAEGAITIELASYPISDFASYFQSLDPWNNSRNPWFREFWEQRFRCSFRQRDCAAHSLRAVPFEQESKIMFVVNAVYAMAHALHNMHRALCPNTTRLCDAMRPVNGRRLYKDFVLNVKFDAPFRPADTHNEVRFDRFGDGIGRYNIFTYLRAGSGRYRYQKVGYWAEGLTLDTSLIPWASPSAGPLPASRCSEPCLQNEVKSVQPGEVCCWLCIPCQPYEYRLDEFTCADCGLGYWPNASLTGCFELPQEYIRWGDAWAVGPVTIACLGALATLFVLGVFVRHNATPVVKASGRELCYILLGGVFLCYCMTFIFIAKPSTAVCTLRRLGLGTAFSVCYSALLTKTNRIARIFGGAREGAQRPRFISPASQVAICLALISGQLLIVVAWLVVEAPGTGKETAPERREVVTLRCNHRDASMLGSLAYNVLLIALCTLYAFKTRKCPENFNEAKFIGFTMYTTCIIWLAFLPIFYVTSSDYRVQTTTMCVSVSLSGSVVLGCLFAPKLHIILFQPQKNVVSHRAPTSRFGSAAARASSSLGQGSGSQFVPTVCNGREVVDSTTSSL

The target in assay [5] is T3, 5-hydroxytryptamine receptor 2A/Metabotropic glutamate receptor 2. Nature of the assay: Positive modulator activity at human 5HT2A/mGlu2 receptor expressed in HEK293 cells co-expressing Gqo5 assessed as increase in intracellular Ca2+ mobilization incubated for 1 hr by Fluo-4 dye based fluorescence assay 5HT2A_HUMAN/GRM2_HUMAN P28223/Q14416. The class given is functional, cell-based.

For assay [6] the target is unchanged. Kind of assay: Antagonist activity at human 5HT2A/mGlu2 receptor expressed in HEK293 cells assessed as inhibition of 5HT-induced intracellular Ca2+ mobilization incubated for 1 hr by Fluo-4 dye based fluorescence assay 5HT2A_HUMAN/GRM2_HUMAN P28223/Q14416. The format is functional, cell-based.
Assay [7] has the same target. Nature of the assay: Antagonist activity at human 5HT2A/mGlu2 receptor expressed in HEK293 cells co-expressing Gqo5 assessed as inhibition of glutamate-induced intracellular Ca2+ mobilization incubated for 1 hr by Fluo-4 dye based fluorescence assay 5HT2A_HUMAN/GRM2_HUMAN P28223/Q14416. The class given is functional, cell-based.
Assay [8] shares this target. Kind of assay: Antagonist activity at human 5HT2A/mGlu2 receptor expressed in HEK293 cells co-expressing Gqo5 assessed as inhibition of 5HT-induced intracellular Ca2+ mobilization incubated for 1 hr by Fluo-4 dye based fluorescence assay 5HT2A_HUMAN/GRM2_HUMAN P28223/Q14416. The format is functional, cell-based.
Assay [9] deals with T2, 5-hydroxytryptamine receptor 2A. Kind of assay: Displacement of [3H]-ketanserin from human HT2A receptor expressed in HEK293 cell membranes incubated for 2 hrs by scintillation counting method. In short, it runs like this: (§1)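 Membranes from stable HEK293 lines were homogenized and centrifuged twice at 50.000g, 4 °C, then resuspended in 50 mM Tris-HCl, 10 mM MgCl2, 0.1 mM EDTA, pH 7.4. Competition used fixed [3H]ketanserin ~1.5 nM (1.3−1.8 nM) against varied test compound, with bound/free kept <10%. Incubation ran 2 h at rt with shaking, followed by GF/C filtration. Ki was obtained by Cheng−Prusoff using saturation KD. Three independent experiments, each in duplicate.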
Background: Loss of bound radioactivity is the signal in a displacement assay; it reports binding, not function.

Assay [10] deals with T3, 5-hydroxytryptamine receptor 2A/Metabotropic glutamate receptor 2. Kind of assay: Displacement of [3H]-ketanserin from human 5HT2A/mGlu2 receptor expressed in HEK293 cell membranes incubated for 2 hrs by scintillation counting method. The essentials: as §1
For assay [11] the target is unchanged. Nature of the assay: Displacement of [3H]-ketanserin from human 5HT2A/mGlu2 receptor expressed in HEK293 cell co-expressing Gqo5 membranes incubated for 2 hrs by scintillation counting method. The format is cell-based. In short, it runs like this:
as §1

T1 sequence (Q14416 whole entry): as above
T2 sequence (P28223 whole entry): as the sequence (P28223 whole entry) above

Regarding `COc1ccccc1C1CCN(c2ccn3c(CC4CC4)nnc3c2Cl)CC1`, the EC50 in assay [1] (read-out: EC50) is 37 nM; in [1] (read-out: pEC50 (converted)), 35.5 nM; in assay [2] (read-out: EC50) it was 5.2 nM; in [4] (read-out: EC50), 210 nM; in assay [5], 19 nM. The values for the IC50 in assay [3] (read-out: IC50) and in [6] (read-out: IC50) were 1300 nM and 10000 nM, respectively.

In the case of `COc1c(OCCOCCOCCOCCOCCOc2ccc(C3CCN(c4ccn5c(CC6CC6)nnc5c4Cl)CC3)cc2)cccc1C(=O)C1CCN(CCc2ccc(F)cc2)CC1`, the EC50 in assay [1] (read-out: EC50) was 1600 nM; in assay [2] (read-out: EC50) it was 510 nM; in assay [4] (read-out: EC50) it was 10000 to 50000 nM. The IC50 amounted to 450 nM in [3] (read-out: IC50), 1900 nM in assay [7], 2400 nM in assay [8] and 1000 nM in assay [6] (read-out: IC50). The figures for the Ki in [9] (read-out: Ki), in assay [10] (read-out: Ki) and in assay [11] (read-out: Ki) were 130 nM, 180 nM and 320 nM, respectively.

For `COc1c(OCCOCCOCCOCCOCCOCCOCCOCCOCCOCCOCCOCCOc2ccc(C3CCN(c4ccn5c(CC6CC6)nnc5c4Cl)CC3)cc2)cccc1C(=O)C1CCN(CCc2ccc(F)cc2)CC1`, the EC50 in assay [1] (read-out: EC50) is 2500 nM; in [2] (read-out: EC50) it was 480 nM; in assay [4] (read-out: EC50) it was 10000 to 50000 nM. The IC50 in [3] (read-out: IC50) worked out at 520 nM; in [7], 700 nM; in assay [8], 380 nM; in assay [6] (read-out: IC50), 1600 nM. For the same compound, the Ki in assay [9] (read-out: Ki) was found to be 200 nM; in [10] (read-out: Ki), 170 nM; in [11] (read-out: Ki) it was 170 nM.

As for `COCCOc1cccc(C(=O)C2CCN(CCc3ccc(F)cc3)CC2)c1OC`, the EC50 in assay [1] (read-out: EC50) was over 50000 nM; in assay [1] (read-out: pEC50 (converted)), over 50100 nM; in assay [2] (read-out: EC50), over 50000 nM; in [2] (read-out: pEC50 (converted)), over 50100 nM; in assay [4] (read-out: EC50), over 50000 nM; in assay [4] (read-out: pEC50 (converted)) it was over 50100 nM. For the same compound, the IC50 in assay [3] (read-out: IC50) is 9.3 nM; in assay [7] it was 29 nM; in assay [8] it was 23 nM; in [6] (read-out: IC50), 16 nM. The Ki in assay [9] (read-out: Ki) is 3 nM; in [10] (read-out: Ki) it was 6.5 nM; in assay [11] (read-out: Ki) it was 13 nM.

Turning to `COc1cccc(C(=O)C2CCN(CCc3ccc(F)cc3)CC2)c1OC`, the EC50 was over 50000 nM in [1] (read-out: EC50); over 50100 nM in assay [1] (read-out: pEC50 (converted)); over 50000 nM in assay [2] (read-out: EC50); over 50100 nM in [2] (read-out: pEC50 (converted)); over 50000 nM in assay [4] (read-out: EC50); over 50100 nM in assay [4] (read-out: pEC50 (converted)). In addition, the IC50 in assay [3] (read-out: IC50) stood at 0.81 nM; in assay [7] it was 24 nM; in assay [8], 5.4 nM; in assay [6] (read-out: IC50) it was 6.2 nM. Further, the Ki in assay [9] (read-out: Ki) came out at 0.52 nM; in assay [10] (read-out: Ki), 3 nM; in assay [11] (read-out: Ki), 8.7 nM.

Consider `COc1c(OCCOCCOCCOCCOCCOCCOc2ccc(C3CCN(c4ccn5c(CC6CC6)nnc5c4Cl)CC3)cc2)cccc1C(=O)C1CCN(CCc2ccc(F)cc2)CC1`, for which the EC50 in assay [1] (read-out: EC50) was 1200 nM; in assay [2] (read-out: EC50), 530 nM; in [4] (read-out: EC50) it was 10000 to 50000 nM. Further, the IC50 in [3] (read-out: IC50) came out at 270 nM; in assay [7] it was 890 nM; in assay [8] it was 420 nM; in assay [6] (read-out: IC50), 510 nM. For the same compound, the Ki was determined as 100 nM in assay [9] (read-out: Ki), 120 nM in assay [10] (read-out: Ki) and 190 nM in [11] (read-out: Ki).

For the compound `COc1c(OCCOCCOCCOCCOc2ccc(C3CCN(c4ccn5c(CC6CC6)nnc5c4Cl)CC3)cc2)cccc1C(=O)C1CCN(CCc2ccc(F)cc2)CC1`, the EC50 in [1] (read-out: EC50) is 550 nM; in [2] (read-out: EC50) it was 330 nM; in [4] (read-out: EC50), 10000 to 50000 nM. Also, the IC50 in assay [3] (read-out: IC50) was 280 nM; in [3] (read-out: pIC50 (converted)), 288 nM; in [7] it was 990 nM; in assay [8], 800 nM; in assay [6] (read-out: IC50), 1700 nM; in assay [6] (read-out: pIC50 (converted)), 1550 nM. Also, the figures for the Ki in assay [9] (read-out: Ki), in assay [10] (read-out: Ki) and in assay [11] (read-out: Ki) were 33 nM, 100 nM and 110 nM, respectively.

As for `COc1c(OCCOCCOCCOCCOCCOCCOCCOCCOCCOCCOc2ccc(C3CCN(c4ccn5c(CC6CC6)nnc5c4Cl)CC3)cc2)cccc1C(=O)C1CCN(CCc2ccc(F)cc2)CC1`, the EC50 was 1200 nM in [1] (read-out: EC50), 320 nM in assay [2] (read-out: EC50) and 10000 to 50000 nM in assay [4] (read-out: EC50). For the same compound, the IC50 in [3] (read-out: IC50) was 300 nM; in [7], 1200 nM; in [8], 140 nM; in [6] (read-out: IC50), 300 nM; in assay [6] (read-out: pIC50 (converted)), 309 nM. For the same compound, the Ki in assay [9] (read-out: Ki) was 79 nM; in [10] (read-out: Ki) it was 70 nM; in [10] (read-out: pKi (converted)), 72.4 nM; in assay [11] (read-out: Ki), 120 nM.

Consider `COc1c(OCCOCCOCCOc2ccc(C3CCN(c4ccn5c(CC6CC6)nnc5c4Cl)CC3)cc2)cccc1C(=O)C1CCN(CCc2ccc(F)cc2)CC1`, for which the EC50 in assay [1] (read-out: EC50) is 900 nM; in assay [2] (read-out: EC50), 320 nM; in assay [4] (read-out: EC50) it was 10000 to 50000 nM. Further, the IC50 was 1200 nM in [3] (read-out: IC50), 5300 nM in assay [7], 9900 nM in assay [8] and 7900 nM in assay [6] (read-out: IC50). The figures for the Ki in assay [9] (read-out: Ki), in assay [10] (read-out: Ki) and in assay [11] (read-out: Ki) were 360 nM, 840 nM and 1040 nM, respectively.

For the compound `COc1c(OCCOCCOCCOCCOCCOCCOCCOCCOc2ccc(C3CCN(c4ccn5c(CC6CC6)nnc5c4Cl)CC3)cc2)cccc1C(=O)C1CCN(CCc2ccc(F)cc2)CC1`, the results for the EC50 in assay [1] (read-out: EC50), in assay [2] (read-out: EC50) and in [4] (read-out: EC50) were 1600 nM, 510 nM and 10000 to 50000 nM, respectively. Besides, the IC50 in [3] (read-out: IC50) was determined as 410 nM; in assay [7], 660 nM; in assay [8], 470 nM; in [6] (read-out: IC50), 270 nM. Besides, the Ki in [9] (read-out: Ki) is 110 nM; in assay [9] (read-out: pKi (converted)), 120 nM; in [10] (read-out: Ki) it was 120 nM; in assay [11] (read-out: Ki), 160 nM; in assay [11] (read-out: pKi (converted)), 132 nM.

For the compound `COc1c(O)cccc1C(=O)C1CCN(CCc2ccc(F)cc2)CC1`, the EC50 was over 50000 nM in [1] (read-out: EC50); over 50100 nM in [1] (read-out: pEC50 (converted)); over 50000 nM in assay [2] (read-out: EC50); over 50100 nM in assay [2] (read-out: pEC50 (converted)); over 50000 nM in assay [4] (read-out: EC50); over 50100 nM in assay [4] (read-out: pEC50 (converted)). For the same compound, the IC50 in [3] (read-out: IC50) turned out to be 11 nM; in assay [7], 23 nM; in assay [8], 22 nM; in assay [6] (read-out: IC50), 9.2 nM.
